Test results published in ChEMBL document CHEMBL4184106, “Discovering alkylamide derivatives of bexarotene as new therapeutic agents against triple-negative breast cancer” (Bioorg Med Chem Lett, 2018).
Calls of active or inactive are those of the source. The calls are words filed in the database; no cut-off is given here.

Tests used:
BT-549 [1] = experiment: Effect on epithelial-mesenchymal transition in human BT549 cells assessed as ratio of E-cadherin to beta-actin level at 5 uM by Western blot analysis (reference value: 1); assay type: functional
BT-549 [2] = experiment: Effect on beta-catenin translocation in nuclear fraction of human BT549 cells assessed as ratio of beta-catenin to beta-actin level at 10 uM by Western blot analysis (reference value: 1); assay type: functional
MDA-MB-231 [3] = experiment: Effect on epithelial-mesenchymal transition in human MDA-MB-231 cells assessed as ratio of E-cadherin to beta-actin level at 5 uM by Western blot analysis (reference value: 1); assay type: functional
MDA-MB-231 [4] = experiment: Anti-migratory activity against human MDA-MB-231 cells assessed as reduction in wound closure at 5 uM up to 24 hrs by wound-healing assay; assay type: functional, cell-based
Method in brief: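 MDA-MB-231 monolayer was scratched to make a wound gap. Cells were treated alongside a DMSO vehicle control, and migration into the gap was imaged at 24 h.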

BT-549 [5] = experiment: Inhibition of mammosphere formation in human BT549 cells assessed as ratio of KLF4 to beta actin level at 5 uM by Western blot analysis (Rvb= 1); assay type: functional
MCF7 [6] = experiment: Inhibition of mammosphere formation in human MCF7 cells assessed as ratio of C-Myc to beta actin level at 5 uM by Western blot analysis (Rvb= 1); assay type: functional
Method in brief: (§1)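 Post-treatment cell lysates were probed by Western blot for CSC markers, with β-actin as the loading control. Band densitometry was normalized to DMSO-treated samples.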

MCF7 [7] = experiment: Inhibition of mammosphere formation in human MCF7 cells assessed as ratio of Oct4A to beta actin level at 5 uM by Western blot analysis (Rvb= 1); assay type: functional; method in brief: as §1
MCF7 [8] = experiment: Inhibition of colony formation in human MCF7 cells at 5 uM supplemented with fresh medium containing compound every 3 to 4 days for 7 days by crystal violet staining based adherent cell colony-forming assay; assay type: functional
Method in brief: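 MCF-7 cells were plated for adherent colony formation and treated for 7 days. Colonies were counted at the end of treatment and normalized to untreated samples.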

MCF7 [9] = experiment: Induction of apoptosis in human MCF7 cells assessed as ratio of cleaved caspase-8 to beta-actin level at 5 uM by western blot analysis (reference value: 1); assay type: functional
MDA-MB-231 [10] = experiment: Induction of apoptosis in human MDA-MB-231 cells assessed as ratio of cleaved caspase-9 to beta-actin level at 5 uM by western blot analysis (reference value: 1); assay type: functional
MDA-MB-231 [11] = experiment: Effect on beta-catenin translocation in cytosolic fraction of human MDA-MB-231 cells assessed as ratio of beta-catenin to beta-actin level at 10 uM by Western blot analysis (reference value: 1); assay type: functional
BT-549 [12] = experiment: Induction of apoptosis in human BT549 cells assessed as ratio of cleaved caspase-8 to beta-actin level at 5 uM by western blot analysis (reference value: 1); assay type: functional
MDA-MB-231 [13] = experiment: Cytotoxicity against human MDA-MB-231 cells assessed as reduction in cell viability by MTT assay; assay type: functional, cell-based
MDA-MB-231 [14] = experiment: Induction of apoptosis in nuclear fractions of human MDA-MB-231 cells assessed as ratio of cleaved PARP to beta-actin level at 10 uM by western blot analysis (reference value: 1); assay type: functional
MDA-MB-231 [15] = experiment: Effect on beta-catenin translocation in nuclear fraction of human MDA-MB-231 cells assessed as ratio of beta-catenin to beta-actin level at 10 uM by Western blot analysis (reference value: 1); assay type: functional
BT-549 [16] = experiment: Effect on epithelial-mesenchymal transition in human BT549 cells assessed as ratio of slug to beta-actin level at 5 uM by Western blot analysis (reference value: 1); assay type: functional
MCF-10A [17] = experiment: Cytotoxicity against human MCF10A cells assessed as reduction in cell viability at 5 uM by MTT assay; assay type: cell-based
MCF7 [18] = experiment: Inhibition of mammosphere formation in human MCF7 cells assessed as ratio of Sox2 to beta actin level at 5 uM by Western blot analysis (Rvb= 1); assay type: functional; method in brief: as §1
BT-549 [19] = experiment: Induction of apoptosis in human BT549 cells assessed as ratio of cleaved caspase-9 to beta-actin level at 5 uM by western blot analysis (reference value: 1); assay type: functional
MCF7 [20] = experiment: Induction of apoptosis in human MCF7 cells assessed as ratio of cleaved caspase-9 to beta-actin level at 5 uM by western blot analysis (reference value: 1); assay type: functional
MDA-MB-231 [21] = experiment: Induction of apoptosis in human MDA-MB-231 cells assessed as ratio of cleaved caspase-3 to beta-actin level at 5 uM by western blot analysis (reference value: 1); assay type: functional
BT-549 [22] = experiment: Induction of apoptosis in human BT549 cells assessed as ratio of cleaved caspase-3 to beta-actin level at 5 uM by western blot analysis (reference value: 1); assay type: functional
MDA-MB-231 [23] = experiment: Induction of apoptosis in nuclear fractions of human MDA-MB-231 cells assessed as ratio of PARP to beta-actin level at 10 uM by western blot analysis (reference value: 1); assay type: functional
MDA-MB-231 [24] = experiment: Inhibition of mammosphere formation in human MDA-MB-231 cells assessed as ratio of C-Myc to beta actin level at 5 uM by Western blot analysis (Rvb= 1); assay type: functional; method in brief: as §1
BT-549 [25] = experiment: Inhibition of mammosphere formation in human BT549 cells assessed as ratio of C-Myc to beta actin level at 5 uM by Western blot analysis (Rvb= 1); assay type: functional
MDA-MB-231 [26] = experiment: Inhibition of mammosphere formation in human MDA-MB-231 cells assessed as ratio of KLF4 to beta actin level at 5 uM by Western blot analysis (Rvb= 1); assay type: functional; method in brief: as §1
MCF-10A [27] = experiment: Induction of apoptosis in human MCF10A cells assessed as ratio of cleaved caspase-8 to beta-actin level at 5 uM by western blot analysis (reference value: 1); assay type: cell-based
MCF7 [28] = experiment: Cytotoxicity against human MCF7 cells assessed as reduction in cell viability at 5 uM by MTT assay; assay type: functional
BT-549 [29] = experiment: Cytotoxicity against human BT549 cells assessed as reduction in cell viability at 5 uM by MTT assay; assay type: functional
BT-549 [30] = experiment: Induction of apoptosis in nuclear fractions of human BT549 cells assessed as ratio of cleaved PARP to beta-actin level at 5 uM by western blot analysis (reference value: 1)
MCF-10A [31] = experiment: Induction of apoptosis in human MCF10A cells assessed as ratio of cleaved caspase-3 to beta-actin level at 5 uM by western blot analysis (reference value: 1); assay type: cell-based
MCF7 [32] = experiment: Inhibition of mammosphere formation in human MCF7 cells at 10 uM after 7 days by microscopic method; assay type: functional, cell-based
Method in brief: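 MCF-7 cells were grown under mammosphere-forming conditions with compound. Spheres 60 μm or larger were counted for quantitation.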

MCF7 [33] = experiment: Induction of apoptosis in human MCF7 cells assessed as ratio of cleaved caspase-3 to beta-actin level at 5 uM by western blot analysis (reference value: 1); assay type: functional
BT-549 [34] = experiment: Cytotoxicity against human BT549 cells assessed as reduction in cell viability by MTT assay; assay type: functional, cell-based
BT-549 [35] = experiment: Induction of apoptosis in nuclear fractions of human BT549 cells assessed as ratio of PARP to beta-actin level at 10 uM by western blot analysis (reference value: 1); assay type: functional
MCF-10A [36] = experiment: Induction of apoptosis in human MCF10A cells assessed as ratio of cleaved caspase-9 to beta-actin level at 5 uM by western blot analysis (reference value: 1); assay type: cell-based
MDA-MB-231 [37] = experiment: Effect on epithelial-mesenchymal transition in human MDA-MB-231 cells assessed as ratio of slug to beta-actin level at 5 uM by Western blot analysis (reference value: 1); assay type: functional
MCF7 [38] = experiment: Inhibition of mammosphere formation in human MCF7 cells assessed as ratio of Nanog to beta actin level at 5 uM by Western blot analysis (Rvb= 1); assay type: functional; method in brief: as §1
MDA-MB-231 [39] = experiment: Induction of apoptosis in human MDA-MB-231 cells assessed as ratio of cleaved caspase-8 to beta-actin level at 5 uM by western blot analysis (reference value: 1); assay type: functional
MDA-MB-231 [40] = experiment: Inhibition of colony formation in human MDA-MB-231 cells at 10 uM supplemented with fresh medium containing compound every 3 days for 10 days by microscopic method based soft agar colony formation assay; assay type: functional, cell-based
MDA-MB-231 [41] = experiment: Effect on epithelial-mesenchymal transition in human MDA-MB-231 cells assessed as ratio of vimentin to beta-actin level at 5 uM by Western blot analysis (reference value: 1); assay type: functional
MDA-MB-231 [42] = experiment: Cytotoxicity against human MDA-MB-231 cells assessed as reduction in cell viability at 5 uM by MTT assay; assay type: functional
BT-549 [43] = experiment: Effect on epithelial-mesenchymal transition in human BT549 cells assessed as ratio of vimentin to beta-actin level at 5 uM by Western blot analysis (reference value: 1); assay type: functional
MCF7 [44] = experiment: Inhibition of mammosphere formation in human MCF7 cells assessed as ratio of KLF4 to beta actin level at 5 uM by Western blot analysis (Rvb= 1); assay type: functional; method in brief: as §1
BT-549 [45] = experiment: Effect on beta-catenin translocation in cytosolic fraction of human BT549 cells assessed as ratio of beta-catenin to beta-actin level at 10 uM by Western blot analysis (reference value: 1); assay type: functional

Compound: C=C(c1ccc(C(=O)O)cc1)c1cc2c(cc1C)C(C)(C)CCC2(C)C [BEXAROTENE]
- Ratio (BT-549 [1]): 9.2
- Ratio (BT-549 [2]): 0.7
- Ratio (MDA-MB-231 [3]): 10.8
- Activity (MDA-MB-231 [4]): inactive
- Ratio (BT-549 [5]): 1.2
- Ratio (MCF7 [6]): 1
- Ratio (MCF7 [7]): 1.2
- inhibition (MCF7 [8]): inactive
- Ratio (MCF7 [9]): 1
- Ratio (MDA-MB-231 [10]): 3.2
- Ratio (MDA-MB-231 [11]): 2.4
- Ratio (BT-549 [12]): 1.1
- EC50 (MDA-MB-231 [13]): > 56 µM
- Ratio (MDA-MB-231 [14]): 1.6
- Ratio (MDA-MB-231 [15]): 1.8
- Ratio (BT-549 [16]): 1.3
- Activity (MCF-10A [17]): Non-Toxic
- Ratio (MCF7 [18]): 0.8
- Ratio (BT-549 [19]): 1.3
- Ratio (MCF7 [20]): 1.2
- Ratio (MDA-MB-231 [21]): 2.7
- Ratio (BT-549 [22]): 1.1
- Ratio (MDA-MB-231 [23]): 0.9
- Ratio (MDA-MB-231 [24]): 1.2
- Ratio (BT-549 [25]): 1.4
- Ratio (MDA-MB-231 [26]): 1.3
- Ratio (MCF-10A [27]): 1
- Activity (MCF7 [28]): inactive
- Activity (BT-549 [29]): inactive
- Ratio (BT-549 [30]): 1.7
- Ratio (MCF-10A [31]): 0.95
- inhibition (MCF7 [32]): inactive
- Ratio (MCF7 [33]): 0.9
- EC50 (BT-549 [34]): > 56 µM
- Ratio (BT-549 [35]): 1.8
- Ratio (MCF-10A [36]): 1.1
- Ratio (MDA-MB-231 [37]): 1
- Ratio (MCF7 [38]): 1
- Ratio (MDA-MB-231 [39]): 3.4
- inhibition (MDA-MB-231 [40]): inactive
- Ratio (MDA-MB-231 [41]): 0.4
- Activity (MDA-MB-231 [42]): inactive
- Ratio (BT-549 [43]): 0.9
- Ratio (MCF7 [44]): 1
- Ratio (BT-549 [45]): 2.2
